The source made the active and inactive calls. The rule behind the calls is not given here.
Key:
[1] = system: HCT-116; assay: Antiproliferative activity against human HCT116 cells by SRB method; type: functional, cell-based
[2] = system: MCF7; assay: Antiproliferative activity against human MCF7 cells by SRB method; type: functional, cell-based
[3] = target: T1, Retinoblastoma-associated protein (Homo sapiens) (UniProt P06400); assay: Inhibition of retinoblastoma susceptibility gene product phosphorylation in human MCF7 cells after 24 hrs; type: cell-based
T1 sequence (whole entry): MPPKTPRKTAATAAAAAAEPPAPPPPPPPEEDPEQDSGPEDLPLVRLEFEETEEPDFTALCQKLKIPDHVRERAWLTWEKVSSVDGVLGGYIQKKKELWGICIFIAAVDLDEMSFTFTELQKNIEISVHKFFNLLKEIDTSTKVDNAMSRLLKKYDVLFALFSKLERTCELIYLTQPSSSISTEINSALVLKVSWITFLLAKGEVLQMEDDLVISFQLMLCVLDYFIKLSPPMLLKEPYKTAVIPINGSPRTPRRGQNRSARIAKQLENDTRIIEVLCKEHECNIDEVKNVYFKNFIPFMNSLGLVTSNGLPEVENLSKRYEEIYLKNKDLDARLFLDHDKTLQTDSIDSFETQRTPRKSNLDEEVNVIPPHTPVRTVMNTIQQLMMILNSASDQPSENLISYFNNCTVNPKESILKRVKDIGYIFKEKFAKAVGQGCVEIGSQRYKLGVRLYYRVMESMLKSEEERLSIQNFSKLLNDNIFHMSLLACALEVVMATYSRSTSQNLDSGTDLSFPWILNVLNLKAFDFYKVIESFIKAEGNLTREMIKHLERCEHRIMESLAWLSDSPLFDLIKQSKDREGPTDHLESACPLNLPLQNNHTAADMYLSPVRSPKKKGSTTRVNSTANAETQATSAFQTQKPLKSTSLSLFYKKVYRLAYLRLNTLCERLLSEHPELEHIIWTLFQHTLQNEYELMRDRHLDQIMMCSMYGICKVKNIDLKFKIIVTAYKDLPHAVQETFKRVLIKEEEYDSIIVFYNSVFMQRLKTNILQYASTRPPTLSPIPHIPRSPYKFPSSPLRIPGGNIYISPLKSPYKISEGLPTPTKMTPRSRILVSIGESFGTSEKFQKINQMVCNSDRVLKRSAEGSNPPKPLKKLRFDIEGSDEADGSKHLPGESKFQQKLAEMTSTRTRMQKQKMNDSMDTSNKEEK
Method in brief: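 MCF-7 cells exposed to compound for 24 h at 37 °C. Extracts separated by SDS-PAGE and immunoblotted with Rb antibody, with the phosphorylated pRB band followed. Also checked with an antibody specific for phospho-Ser807/811 pRB.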

[4] = system: MCF7; assay: Cell cycle arrest in human MCF7 cells assessed as accumulation at G1 phase after 24 hrs by flow cytometry; type: functional, cell-based
Method in brief: (§1)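 MCF-7 cells in 6-well plates, exposed to compound for 24 h at 37 °C, then pulse-labelled with 10 µM bromodeoxyuridine for 30 min. Cells trypsinized, fixed in 80% methanol at -20 °C, acid-denatured and permeabilized, stained with anti-BrdU-FITC, counterstained with propidium iodide and run on flow cytometry. S-phase percentage taken from the propidium iodide histogram.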

[5] = system: MCF7; assay: Cell cycle arrest in human MCF7 cells assessed as accumulation at S phase at 0.1 uM after 24 hrs by flow cytometry; type: functional; method in brief: as §1
[6] = system: MCF7; assay: Cell cycle arrest in human MCF7 cells assessed as accumulation at S phase at 0.3 uM after 24 hrs by flow cytometry; type: functional; method in brief: as §1
[7] = system: MCF7; assay: Cell cycle arrest in human MCF7 cells assessed as accumulation at S phase at 1 uM after 24 hrs by flow cytometry; type: functional; method in brief: as §1
[8] = system: MCF7; assay: Cell cycle arrest in human MCF7 cells assessed as accumulation at S phase at 3 uM after 24 hrs by flow cytometry; type: functional; method in brief: as §1
[9] = system: MCF7; assay: Decrease in cyclin D1 level in human MCF7 cells at 7.5 to 10 uM after 24 hrs by immunoblot analysis; type: functional; design: scale not given: the % may be the effect or the level left
Method in brief: (§2)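 MCF-7 cells incubated with or without compound for 24 h at 37 °C. Lysates made in Tris/NaCl/EDTA/NP-40/deoxycholate buffer containing PMSF, DTT, NaF and vanadate. 10-20 µg protein run on 8 or 10% SDS-PAGE and blotted to nitrocellulose. Probed with antibodies to each regulatory protein; actin antibody served as loading control.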

[10] = system: MCF7; assay: Decrease in CDK4 level in human MCF7 cells at 7.5 to 10 uM after 24 hrs by immunoblot analysis; type: functional; design: scale not given: the % may be the effect or the level left; method in brief: as §2
[11] = system: MCF7; assay: Decrease in CDK2 level in human MCF7 cells at 7.5 uM after 24 hrs by immunoblot analysis; type: functional; design: scale not given: the % may be the effect or the level left; method in brief: as §2
[12] = system: MCF7; assay: Decrease in cyclin B level in human MCF7 cells at 4 uM after 24 hrs by immunoblot analysis; type: functional; design: scale not given: the % may be the effect or the level left; method in brief: as §2
[13] = system: MCF7; assay: Decrease in CDK1 level in human MCF7 cells at 7.5 uM after 24 hrs by immunoblot analysis; type: functional; design: scale not given: the % may be the effect or the level left; method in brief: as §2
[14] = system: MCF7; assay: Increase in cyclin E level in human MCF7 cells at >2 uM after 24 hrs by immunoblot analysis; type: functional; method in brief: as §2
[15] = system: MCF7; assay: Decrease in p27 level in human MCF7 cells at 7.5 uM after 24 hrs by immunoblot analysis; type: functional; design: scale not given: the % may be the effect or the level left; method in brief: as §2
[16] = target: Cyclin-dependent kinase 4/cyclin D1 (Homo sapiens, UniProt P11802); assay: Inhibition of CDK4/cyclin D1 expressed in Sf9 cells-baculovirus system assessed as retinoblastoma susceptibility gene product phosphorylation
[17] = target: Cyclin-dependent kinase 1/cyclin B1 (Homo sapiens, UniProt P06493); assay: Inhibition of CDK1/Cyclin B1 expressed in Sf9 cells-baculovirus system assessed as retinoblastoma susceptibility gene product phosphorylation
[18] = target: Cyclin-dependent kinase 2 (Homo sapiens, UniProt P24941); assay: Inhibition of CDK2/cyclin E expressed in Sf9 cells-baculovirus system assessed as retinoblastoma susceptibility gene product phosphorylation

Chain of Cyclin-dependent kinase 1/cyclin B1 (P06493 whole entry): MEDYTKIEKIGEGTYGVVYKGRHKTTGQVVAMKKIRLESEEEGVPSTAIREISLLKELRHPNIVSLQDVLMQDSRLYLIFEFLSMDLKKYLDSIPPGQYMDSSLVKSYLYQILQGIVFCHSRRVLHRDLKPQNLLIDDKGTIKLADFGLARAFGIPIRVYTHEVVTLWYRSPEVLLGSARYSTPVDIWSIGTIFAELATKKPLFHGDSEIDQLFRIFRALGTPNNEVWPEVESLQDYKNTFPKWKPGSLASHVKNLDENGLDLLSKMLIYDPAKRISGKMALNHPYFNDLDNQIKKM
Chain of Cyclin-dependent kinase 1/cyclin B1 (P14635 whole entry, further chain): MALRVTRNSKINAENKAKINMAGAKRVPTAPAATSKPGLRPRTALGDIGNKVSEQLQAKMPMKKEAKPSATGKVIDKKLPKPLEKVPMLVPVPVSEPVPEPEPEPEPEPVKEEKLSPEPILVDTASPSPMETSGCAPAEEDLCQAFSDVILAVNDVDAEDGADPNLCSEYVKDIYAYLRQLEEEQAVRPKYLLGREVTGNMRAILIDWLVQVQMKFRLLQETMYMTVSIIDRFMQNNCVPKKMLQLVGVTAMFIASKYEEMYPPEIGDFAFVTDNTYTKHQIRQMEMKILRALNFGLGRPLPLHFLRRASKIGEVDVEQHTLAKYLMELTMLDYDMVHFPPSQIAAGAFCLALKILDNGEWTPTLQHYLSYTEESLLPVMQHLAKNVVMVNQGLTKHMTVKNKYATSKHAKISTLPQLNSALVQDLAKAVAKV
Chain of Cyclin-dependent kinase 4/cyclin D1 (P11802 whole entry): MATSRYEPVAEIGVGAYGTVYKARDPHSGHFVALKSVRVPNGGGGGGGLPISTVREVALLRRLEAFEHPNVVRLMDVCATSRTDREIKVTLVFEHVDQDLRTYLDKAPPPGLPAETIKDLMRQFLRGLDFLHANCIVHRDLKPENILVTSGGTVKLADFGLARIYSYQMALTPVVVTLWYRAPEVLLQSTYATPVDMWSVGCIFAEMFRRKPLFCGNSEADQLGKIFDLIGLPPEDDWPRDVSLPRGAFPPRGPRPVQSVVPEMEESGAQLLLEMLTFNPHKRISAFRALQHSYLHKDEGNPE
Chain of Cyclin-dependent kinase 4/cyclin D1 (P24385 whole entry, further chain): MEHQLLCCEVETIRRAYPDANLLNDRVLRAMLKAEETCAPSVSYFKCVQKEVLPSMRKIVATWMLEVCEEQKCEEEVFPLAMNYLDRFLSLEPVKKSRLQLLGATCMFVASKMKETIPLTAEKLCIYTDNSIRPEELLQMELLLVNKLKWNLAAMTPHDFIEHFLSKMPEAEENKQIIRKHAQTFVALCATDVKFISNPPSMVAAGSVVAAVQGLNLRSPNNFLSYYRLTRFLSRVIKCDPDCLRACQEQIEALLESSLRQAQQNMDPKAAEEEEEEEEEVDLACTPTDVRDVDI

Question: How did the IC50 [1] turn out when `O=C1NC(=O)c2ccc(Br)cc2/C1=C/Nc1ccc(CN2CCCCC2)cc1` was run?
Answer: 5 µM

Question: And the IC50 [2]?
Answer: 3.1 µM

Question: What about the Activity [3] of the same compound?
Answer: Dose-dependent effect

Question: And the Activity [4]?
Answer: Active

Question: What about the Activity [5] of the same compound?
Answer: 35%

Question: And the Activity [6]?
Answer: 34%

Question: And the Activity [7]?
Answer: 10%

Question: And the Activity [8]?
Answer: 2%

Question: What about the Activity [9] of the same compound?
Answer: 85%

Question: And the Activity [10]?
Answer: 60%

Question: And the Activity [11]?
Answer: 55%

Question: What about the Activity [12] of the same compound?
Answer: 60%

Question: What about the Activity [13] of the same compound?
Answer: 40%

Question: And the Activity [14]?
Answer: 5%

Question: What about the Activity [15] of the same compound?
Answer: 45%

Question: What about the IC50 [16] of the same compound?
Answer: 1.1 µM

Question: And the IC50 [17]?
Answer: > 50 µM

Question: What about the IC50 [18] of the same compound?
Answer: > 50 µM

Question: Which results are given for `CN1CCN(c2ccc(N/C=C3\C(=O)NC(=O)c4ccc(Br)cc43)cc2)CC1`?
Answer: IC50 [1]: 3.1 µM; IC50 [2]: 3 µM; Activity [3]: Dose-dependent effect; Activity [4]: Active; Activity [5]: 37%; Activity [6]: 32%; Activity [7]: 16%; Activity [8]: 3%; IC50 [17]: > 50 µM

Source: ChEMBL document CHEMBL1150411, “4-(Phenylaminomethylene)isoquinoline-1,3(2H,4H)-diones as potent and selective inhibitors of the cyclin-dependent kinase 4 (CDK4)” (J Med Chem, 2008)
